Assay results: PubChem BioAssay
Inconclusive results are not listed.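 The calls were made as follows, unless noted: active = inhibition over a set limit, the all-compound mean plus 3 SD, in both replicate runs; inconclusive = over that limit in just one replicate run; inactive = at or under that limit in both runs.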

What was measured:
[1] = S. cerevisiae growth inhibition in permissive medium (OD615), pilot counter-assay for S. cerevisiae lifespan shortening project, permissive growth control (AID 705;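 active = growth inhibition above 25% in both replicates, a cutoff set 3 SD above the mean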); conditions: OD615, 24 h, at 10 µM, stronger effect = higher value
Summary of the method: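 System – S. cerevisiae with engineered DeaD lifespan system · Buffer or medium – SC raffinose/galactose permissive medium · Schedule – cells pre-grown 4 h, then 24 h compound exposure, 30 °C humidified · Technique – culture turbidity as optical density at 615 nm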

[2] = S. cerevisiae growth inhibition in restrictive medium, OD615, pilot screen, restrictive growth control, yeast lifespan reduction project (AID 706;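 active = growth inhibition above a set limit, 3 SD over mean compound inhibition, in both replicates, cut at about 43% in these data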;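 also: modified DeaD lifespan yeast strain shifted to restrictive glucose medium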); conditions: OD615, 48 h, at 10 µM, stronger effect = higher value
Summary of the method: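 Material: engineered S. cerevisiae DeaD strain / Medium: glucose-based CSMM-D restrictive medium / Compound: single dose of 10 µM compound final, 0.25% DMSO / Timing: 4 h pre-incubation, 48 h exposure at 30 °C / Technique: OD615 absorbance reading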

[3] = doxorubicin toxicity protection in MRP-1 cells – H69AR cells, CellTiter-Glo, duplicate, MRP-1 activator project, pilot screen (AID 807;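 active = viability increase at or above a cutoff of the median across tested compounds plus 3 SD, cut at about 8.5% in these data, passing the limit was not always enough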;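 also: compound pretreatment 18-22 h then 72 h combined with doxorubicin; 0% = doxorubicin alone and 100% = vehicle without doxorubicin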); conditions: H69AR viability with doxorubicin, CellTiter-Glo luminescence; at 10 µM; stronger effect = higher value
[4] = viability of HCT116 without oncogenic beta-catenin – human colon tumor cells, pilot screen (AID 823;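 active = cell viability at or below a set limit in both duplicate runs, the limit being the all-compound median minus 4 SD, cut at about 23% in these data, passing the limit was not always enough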;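 also: 0% = wells killed by 20 µM Hyamine and 100% = untreated DMSO cell wells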); conditions: HCT116 beta-catenin knockout viability, CellTiter-Glo, 60 h; at 10 µM; stronger effect = lower value
[5] = viability of PTEN-null HCT116 cells – cell-based, HCT116 clonal line, CellTiter-Glo, pilot screen (AID 824;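 active = viability at or below 27.92% in each of two runs, the all-compound median minus 4 SD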;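 also: 0% = 20 µM Hyamine control and 100% = vehicle cell control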); conditions: HCT116 PTEN-deleted viability, 60 h, at 10 µM, stronger effect = lower value
[6] = RAM pathway blockade in budding yeast – dse1pr::URA3 reporter, 5-FOA selection, pilot screen (AID 869);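 also: 0% = DMSO wells with no growth and 100% = 10 µM 1-NA-PP1 with full growth; RAM network block rescues cells from 5-FOA so hits raise OD615 growth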; conditions: S. cerevisiae dse1pr::URA3 5-FOA growth, OD615, 2 d; at 10 µM; stronger effect = higher value; strain carries analog-sensitive mutant Cbk1 kinase
[7] = RAM signaling pathway blockade in yeast – S. cerevisiae, Pdr1DBD-CYC8 efflux-inhibited sensitized strain, primary screen (AID 1298;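 active = RAM network inhibition above 8.4% in each of two replicates, 3 SD over the compound average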;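 also: 0% = DMSO untreated cells without growth and 100% = 10 µM 1-NA-PP1 full growth; higher means more yeast growth rescued from 5-FOA killing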); conditions: S. cerevisiae cbk1-as DSE1-URA3 strain, 5-FOA growth OD615, 2 d; at 50 µM; stronger effect = higher value

O=C(O)c1cccc(NS(=O)(=O)c2cccc3cccnc23)c1
inactive: growth inhibition [1] -3.04% | growth inhibition [2] -3.79% | viability increase [3] 0.96% | viability [4] 103% | viability [5] 99.8% | inhibition [6] 0.655% | RAM network inhibition [7] 4.37%

COc1ccc(C2CC(C(F)(F)F)n3nc(C(=O)O)c(Cl)c3N2)cc1OC (stereo unspecified)
inactive: growth inhibition [1] -2.51% | growth inhibition [2] -1.92% | viability increase [3] 0.25% | viability [4] 105% | viability [5] 97.6% | inhibition [6] 0.77% | RAM network inhibition [7] 2.86%

O=C(C1CCC(CNc2c(N3CCCCC3)c(=O)c2=O)CC1)N1CCN(c2ccccn2)CC1 (stereo unspecified)
inactive: growth inhibition [1] -4.55% | growth inhibition [2] -1.08% | viability increase [3] -0.36% | viability [4] 102% | viability [5] 99.1% | inhibition [6] -0.5% | RAM network inhibition [7] 4.92%

O=C(Cn1cc2c(n1)CCCCC2)NCc1cccs1
inactive: growth inhibition [1] 0.86% | growth inhibition [2] 0.58% | viability increase [3] -1.84% | viability [4] 100% | viability [5] 87.7% | inhibition [6] 0.935% | RAM network inhibition [7] 1.69%

COC(=O)CN1C(=O)COc2ccc(Cl)cc21
inactive: growth inhibition [1] 4.22% | growth inhibition [2] -4.81% | viability increase [3] -0.89% | viability [4] 104% | viability [5] 94% | inhibition [6] 0.605% | RAM network inhibition [7] 2.29%

CC(=O)Nc1nonc1-c1nc2ccccc2n1N(C(C)=O)C(C)=O
inactive: growth inhibition [1] 3.74% | growth inhibition [2] 8.55% | viability increase [3] -2.77% | viability [4] 93.2% | viability [5] 93.5% | inhibition [6] 2.67% | RAM network inhibition [7] 3.63%

O=C(NCN1CCc2ccccc2C1)c1cnccn1
inactive: growth inhibition [1] -18.3% | growth inhibition [2] -15.1% | viability increase [3] -3.49% | viability [4] 96.3% | viability [5] 96.6% | inhibition [6] 3.92% | RAM network inhibition [7] 5.24%

CCCCCn1c(CCNC(=O)c2cccs2)nc2ccccc21
inactive: growth inhibition [1] -9.44% | growth inhibition [2] -0.75% | viability increase [3] -2.25% | viability [4] 94.2% | viability [5] 86.4% | inhibition [6] 2.39% | RAM network inhibition [7] 0.13%

COc1ccc(S(=O)(=O)NCc2ccc3c(c2)cc(C)n3C)cc1
inactive: growth inhibition [1] -0.89% | growth inhibition [2] -11.2% | viability increase [3] -4.17% | viability [4] 99.1% | viability [5] 96% | inhibition [6] 1.31% | RAM network inhibition [7] 7.17%

COc1ccc(OC)c(-c2nnc(NC(=O)C(C)Sc3nncn3C)s2)c1 (stereo unspecified)
inactive: growth inhibition [1] -1.32% | growth inhibition [2] 23.7% | viability increase [3] -4.48% | viability [4] 106% | viability [5] 95.5% | inhibition [6] 0.65% | RAM network inhibition [7] 0.37%

Cc1c(NC(=O)NCCN2C(=O)C3C4C=CC(C4)C3C2=O)c(=O)n(-c2ccccc2)n1C (stereo unspecified)
inactive: growth inhibition [1] -9.82% | growth inhibition [2] -8.71% | viability increase [3] 0.15% | viability [4] 98.2% | viability [5] 99.8% | inhibition [6] 1.09% | RAM network inhibition [7] 4.55%

Cc1[nH]nc2c1C(c1ccccc1F)NC2=O (stereo unspecified)
inactive: growth inhibition [1] -0.665% | growth inhibition [2] -2.84% | viability increase [3] -1.22% | viability [4] 106% | viability [5] 97.9% | inhibition [6] 2.04% | RAM network inhibition [7] -0.67%

Cc1ccc(-c2noc(CSc3nnnn3C3CCCCC3)n2)cc1
inactive: growth inhibition [1] -16.1% | growth inhibition [2] -13.6% | viability increase [3] -1.39% | viability [4] 89.8% | viability [5] 84% | inhibition [6] 0.525% | RAM network inhibition [7] 5.16%

CCOC(=O)c1cnc2c(C#N)c(C)nn2c1-c1ccccc1
inactive: growth inhibition [1] -5.3% | growth inhibition [2] 0.945% | viability increase [3] -0.99% | viability [4] 94% | viability [5] 92.7% | inhibition [6] 1.69% | RAM network inhibition [7] 3.66%

c1cncc(-c2noc(-c3ccco3)n2)c1
inactive: growth inhibition [1] -5.2% | growth inhibition [2] 7% | viability increase [3] 1.76% | viability [4] 96.7% | viability [5] 94.2% | inhibition [6] 1.41% | RAM network inhibition [7] 4.61%

CCOC(=O)CCc1c(C)c2c(C)nn(-c3ccccc3)c2[nH]c1=O
inactive: growth inhibition [1] -2.26% | growth inhibition [2] -0.33% | viability increase [3] -1.19% | viability [4] 99% | viability [5] 95.9% | inhibition [6] 1.65% | RAM network inhibition [7] 1.84%

CC(C)(C)c1ccc(-c2nnc3sc(-c4ccccn4)nn23)cc1
inactive: growth inhibition [1] -19.2% | growth inhibition [2] -24.6% | viability increase [3] 0.61% | viability [4] 100% | viability [5] 89.2% | inhibition [6] 2.01% | RAM network inhibition [7] 1.31%

CC(=O)NC(NC(C)=O)c1ccc(N(C)C)cc1
inactive: growth inhibition [1] 2.72% | growth inhibition [2] 16.3% | viability increase [3] -0.12% | viability [4] 100% | viability [5] 100% | inhibition [6] -0.22% | RAM network inhibition [7] -0.26%
